According to article PMC10908290 (Drug Design, Development and Therapy, 2024):
≈ marks a conversion by molar mass, not a printed value.

Assays:
E. coli (MTCC 739) = assay: Antibacterial disc diffusion, E. coli; type: cell-based; conditions: Escherichia coli, MTCC739, 24 h, read-out: Diameter of Growth Inhibition Zone
How it was run: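 Test compound dissolved in DMSO at 100 μg/mL and loaded onto 8 mm sterile filter-paper discs. E. coli MTCC 739 prepared from pure colonies in sterile saline, adjusted to 0.5 McFarland, and swabbed onto Mueller-Hinton agar. Plates incubated 24 h at 37°C, then zone of inhibition measured. Ampicillin as reference. Mean ± SD of three independent experiments.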

mushroom tyrosinase = assay: Mushroom tyrosinase inhibitory activity, spectrophotometric, L-DOPA substrate; type: biochemical
[1] = DPPH free radical scavenging; conditions: Table 6, unit not given
How it was run: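 Test compound solutions (25 or 100 µg/mL in methanol) added to 0.004% (w/v) methanolic DPPH. After 30 min incubation, absorbance read at 517 nm. Percent inhibition calculated against DPPH solution lacking test material. Run in triplicate.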

S. aureus = assay: Minimum inhibitory concentration, S. aureus; type: cell-based; conditions: Staphylococcus aureus, read-out: Minimal Inhibitory Concentration (MIC)
E. coli = assay: Minimum inhibitory concentration, E. coli; type: cell-based; conditions: Escherichia coli, read-out: Minimal Inhibitory Concentration (MIC)
MCF-7 = assay: Cytotoxic activity, MCF-7; type: cell-based; conditions: for CC50: MCF7, read-out: LC50; for SI (Selectivity Index): IC50 value normal cell / IC50 value cancer cell (Vero / MCF-7)
[2] = Cytotoxic activity, normal Vero cell line; type: cell-based; conditions: African green monkey, Vero cells (normal cell line)

Structure (SMILES)	zone of inhibition at 100 µg/mL (E. coli (MTCC 739)) [mm]	percentage of tyrosinase inhibition (mushroom tyrosinase; 25 µg/mL) [%]	percentage of tyrosinase inhibition (mushroom tyrosinase; 50 µg/mL) [%]	percentage of tyrosinase inhibition (mushroom tyrosinase; 100 µg/mL) [%]	Tyrosinase inhibition IC50 (mushroom tyrosinase; mean ± SE of three experiments) [µg/mL]	Antioxidant activity (100 µg/mL) [1]	MIC (S. aureus) [µg/mL]	MIC (E. coli) [µg/mL]	CC50 (MCF-7; Homo sapiens) [µg/mL]	IC (TGI) (MCF-7; Homo sapiens, MCF7, read-out: TGI) [µM]	SI (Selectivity Index) (MCF-7)	Cytotoxic activity (MCF-7; Table 6, unit not given, equals MCF-7 LC50)	CC50 [2] [µg/mL]
CC1(C)S[C@@H]2[C@H](NC(=O)[C@H](N)c3ccccc3)C(=O)N2[C@H]1C(=O)O [Ampicillin]	17												
Cc1ccccc1NC(=O)C1C(=O)C(c2ccccc2)c2ccc3c(c21)C(=O)c1ccccc1C3=O (stereo not shown) [Compound 1, 2,6,11-Trioxo-3-Phenyl-N-(o-Tolyl)-2,3,6,11-Tetrahydro-1H-Cyclopenta[a]anthracene-1-Carboxamide]		13.72 ± 0.02	49.30 ± 1.06	51.23 ± 0.23	77.62 ± 1.20	58.11	64 (≈ 136 µM)	> 100	87 ± 0.16 (≈ 185 µM)	60.1 ± 0.09	1.06	87.0± 0.16	93.01 ± 0.05 (≈ 197 µM)
COc1cccc2c1C(=O)c1c(O)c3c(c(O)c1C2=O)C[C@@](O)(C(=O)CO)C[C@@H]3O[C@H]1C[C@H](N)[C@H](O)[C@H](C)O1 [Doxorubicin, reference compound]									0.74 ± 0.01 (≈ 1.36 µM)		26.82		19.85 ± 0.02 (≈ 36.5 µM)
O=c1cc(CO)occ1O [Kojic acid, reference compound]		56.23 ± 1.12	67.21 ± 1.12	84.65 ± 1.62									
